Measurements taken from ChEMBL document CHEMBL1151230, “Cytotoxic triterpenoids from Acridocarpus vivy from the Madagascar rain forest” (J Nat Prod, 2004).
Converted amounts (≈) assume the structure as drawn.

Test system: A2780
Experiment: Cytotoxicity against human A2780 cells
Type: functional, cell-based
How it was run: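 Growth inhibition of the human ovarian cancer line A2780. IC50 is the concentration giving 50% inhibition of growth, reported in µg/mL. Actinomycin D served as positive control. Run at Virginia Polytechnic Institute following an earlier published procedure.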

Structure (SMILES) | IC50 [µg/mL]
CC1(C)C=C2[C@H]3CC[C@@H]4[C@@]5(C)CCC(=O)[C@](C)(C=O)[C@@H]5CC[C@@]4(C)[C@]3(C)CC[C@@]2(C(=O)O)CC1 | 0.7 (≈ 1.49 µM)
CC1(C)C=C2[C@H]3CC[C@@H]4[C@@]5(C)CCC(=O)[C@](C)(CO)[C@@H]5CC[C@@]4(C)[C@]3(C)CC[C@@]2(C(=O)O)CC1 | 15.9 (≈ 33.8 µM)
CC(=O)OC[C@@]1(C)C(=O)CC[C@@]2(C)[C@H]1CC[C@]1(C)[C@@H]2CC[C@@H]2C3=CC(C)(C)CC[C@]3(C(=O)O)CC[C@]21C | 11.6 (≈ 22.6 µM)
CC(=O)O[C@@H]1CC[C@]2(C)[C@H]3CC[C@@H]4C5=CC(C)(C)CC[C@]5(C(=O)O)CC[C@@]4(C)[C@]3(C)CC[C@H]2C1(C)C | 15.3 (≈ 30.7 µM)
COc1cc(O)c2c(=O)cc(-c3ccc(O)cc3)oc2c1 [GENKWANIN] | > 20
CC1(C)C=C2[C@H]3CC[C@@H]4[C@@]5(C)CCC(=O)C(C)(C)[C@@H]5CC[C@@]4(C)[C@]3(C)CC[C@@]2(C(=O)O)CC1 [MORONIC ACID] | 13.1 (≈ 28.8 µM)
CC1(C)CC[C@]2(C(=O)O)CC[C@]3(C)C(=CC[C@@H]4[C@@]5(C)CC[C@H](O)C(C)(C)[C@@H]5CC[C@]43C)[C@@H]2C1 [OLEANOLIC_ACID] | 8 (≈ 17.5 µM)
C[C@H]1[C@H](C)CC[C@]2(C(=O)O)CC[C@]3(C)C(=CC[C@@H]4[C@@]5(C)CC[C@H](O)C(C)(C)[C@@H]5CC[C@]43C)[C@H]12 [URSOLIC ACID] | 9.2 (≈ 20.1 µM)
COc1cc(O)c2c(=O)cc(-c3ccc(O)c(OC)c3)oc2c1 [VELUTIN] | > 20
